Results from different studies.
Compare with care: the assays were run in different laboratories.
Target: Activin receptor type-1-like (ACVRL1, Homo sapiens, UniProt P37023)

SMILES | effect on | technique | tested at | remaining binding [%]
CN(C)c1nccc(-c2cnc3ncccn23)n1 | binding |  | 1 µM | 100
C[C@@H](c1ccc(-n2cnc3c(N)ncnc32)cc1)N1CCc2nn(C)c(Cc3ccccc3)c2C1=O | binding | competition with immobilised ligand | 0.1 µM | 66
Cc1cc(C)c(-n2ccn3nc(-c4cccnc4)cc23)cc1NC(=O)c1cc(C#N)cc(S(F)(F)(F)(F)F)c1 | binding | competition with immobilised ligand | 0.1 µM | 78.9
O=C(NCCCN1CCOCC1)c1ccc(Nc2ncc(Cl)c(-c3ccc(Cl)s3)n2)cc1 | binding | competition with immobilised ligand | 1 µM | 100
C=CC(=O)N1CCC(C(=O)NCC(=O)N2CCN(c3nc(-c4cnc(N)nc4C(F)F)nc(N4CCOCC4)n3)CC2)CC1 | binding | competition with immobilised ligand | 1 µM | 92
O=C(NCCCN1CCOCC1)c1ccc(Nc2nccc(-c3cc4ccccc4s3)n2)cc1 | binding | competition with immobilised ligand | 1 µM | 100
Nc1ncc2c(n1)-c1c([nH]c3ccc(C#CC4CC4)cc13)CCCC2 | binding | competition with immobilised ligand | 1 µM | 100
COc1ccnn2ncc(-c3ccnc(N(C)C)n3)c12 | binding |  | 1 µM | 100
CN(C)CC#Cc1ccc(OCCCc2sc(N3CCc4cccc(C(=O)Nc5nc6ccccc6s5)c4C3)nc2C(=O)O)c(F)c1 | binding | competition with immobilised ligand | 1 µM | 82
FC(F)(F)Oc1cccc(-c2cnc3ccc(-c4ccncc4)nn23)c1 | cell-free assay | competition with immobilised ligand | 5 µM | 85
COc1cnc(Nc2cccc(S(N)(=O)=O)c2)nc1N1CCN(c2ccccc2)C(=O)C1 | binding | competition with immobilised ligand | 1 µM | 95
CC(=O)N1CCC(c2ccc(C(=O)NC3=NCCN3)cc2C(F)(F)F)CC1 | binding | competition with immobilised ligand | 1 µM | 100
CN(C)c1nccc(-c2cnn3ncccc23)n1 | binding |  | 1 µM | 100
NS(=O)(=O)c1cc(NC(=O)C2(c3ccccc3Cl)CC2)ccc1Oc1cccc(Cl)c1 | binding | competition with immobilised ligand | 1 µM | 45
N[C@@H]1CCN(c2nccc(-c3cnn4ncccc34)n2)C1 | binding |  | 1 µM | 100
O=C(NCC1CCOCC1)c1n[nH]cc1NC(=O)c1c(F)cccc1F | binding | competition with immobilised ligand | 1 µM | 94
CN(C)c1ncc(F)c(-c2cnn3ncccc23)n1 | binding |  | 1 µM | 100
CC1=C(C#N)C(c2ccc3c(c2)c(NC(=O)c2ccccc2C)nn3C)C(C#N)=C(C)N1 | binding | competition with immobilised ligand | 1 µM | 97
CN(CCCC(F)(F)F)c1nccc(-c2cnn3ncccc23)n1 | binding |  | 1 µM | 68
FC(F)(F)c1ccc2c(c1)nc(-c1cccnc1)n2C1CC1 | cell-free assay | competition with immobilised ligand | 1 µM | 100
Cc1cnn2ncc(-c3ccnc(N(C)C)n3)c2c1 | binding |  | 1 µM | 91
O=C(c1ccc(Nc2ncc(Cl)c(-c3cc4ccccc4s3)n2)cc1)N1CCC(N2CCCC2)CC1 | binding | competition with immobilised ligand | 1 µM | 100
